In the library only some 2% were active in any assay of this set; here they are far more common.
ARNT-TACC3 inh: ARNT/TACC3 interaction disruption; AID 623870; Q9Y6A5; AlphaScreen His-ARNT PAS-B/GST-TACC3 binding, luminescence; TACC3 fragment carries E629A point mutation; 390,000 compounds, 0.66% hits; inhibition, % at 9.99 µM;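 active = mean inhibition of replicates at least 50% and at least half of replicates each reaching 50%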
Xi reactivation: X-chromosome reactivation activator; 360,000 compounds, 0.055% hits; AID 743238; XiGFP mouse fibroblasts, % GFP-positive cells imaging, 3 d; cells co-treated with 5-aza-dC sensitizer; scaled so ellipticine positive control = 100%; activation, % at 7.58 µM;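 active = mean normalized replicate activation at least 10% and every replicate at or above 10%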
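Material: XiGFP fibroblasts, SV40-immortalized. Buffer or medium: DMEM plus 5-aza-dC sensitizer. Compound: single concentration per compound, delivered by pin transfer. Times: 3 days compound exposure. Controls: ellipticine 6 µM.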
SR-BI HDL uptake: inhibitors of mouse SR-BI mediated HDL lipid uptake; Q61009; ldlA[mSR-BI] CHO cells, DiI-HDL uptake fluorescence, 3 h; inhibition, % at 12.5 µM; 320,000 compounds, 0.96% hits; AID 488896;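 active = mean replicate inhibition of at least 70% and a set share of replicates each scoring 70 or more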
Target sequence (Q61009 whole entry, looked up): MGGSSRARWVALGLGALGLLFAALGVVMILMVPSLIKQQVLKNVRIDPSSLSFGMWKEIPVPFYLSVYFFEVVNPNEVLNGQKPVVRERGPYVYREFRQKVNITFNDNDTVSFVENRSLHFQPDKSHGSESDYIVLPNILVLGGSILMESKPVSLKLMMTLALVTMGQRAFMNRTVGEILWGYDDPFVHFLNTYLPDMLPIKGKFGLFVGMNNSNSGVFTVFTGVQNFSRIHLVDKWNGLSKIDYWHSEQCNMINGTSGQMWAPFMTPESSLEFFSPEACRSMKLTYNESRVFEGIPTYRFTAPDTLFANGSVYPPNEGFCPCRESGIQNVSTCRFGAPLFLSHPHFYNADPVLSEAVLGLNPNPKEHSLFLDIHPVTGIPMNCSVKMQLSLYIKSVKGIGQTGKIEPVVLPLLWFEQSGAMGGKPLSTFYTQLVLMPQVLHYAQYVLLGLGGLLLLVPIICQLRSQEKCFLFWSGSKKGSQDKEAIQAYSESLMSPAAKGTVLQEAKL
SR-BI uptake up: enhances SR-BI lipid uptake from DiI-HDL | AID 504775 | activation, % at 12.5 µM | CHO ldlA[mSR-BI] cells, DiI-HDL uptake fluorescence, 3 h; 100 = double the neutral-control signal | 320,000 compounds, 0.096% hits;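 active = mean replicate activation of at least 60% and every replicate at or above 60%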
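system = CHO ldlA[mSR-BI] cells, LDL receptor-null, SR-BI overexpressing | medium = Ham's F12 with 0.5% BSA, HEPES 25 mM, pH 7.4 | probe or stimulus = DiI-HDL 10 µg/mL | compound dosing = single-point compound dose | incubation = compound exposure 3 h, 37 °C | technique = DiI fluorescence, bottom read | read-out = cell-associated DiI fluorescence as measure of HDL uptake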
HGIII-sPLA2 inh: Blocks human group III sPLA2 activity. Q9NZ20. QFRET BODIPY PC-A2 liposome hydrolysis, fluorescence. inhibition, % at 12.2 µM. 370,000 compounds, 0.56% hits;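 active = inhibition above mean plus 3 SD of compounds lying within the high and low control bounds, cut at about 19% in these data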
NSD2 HMT inh: inhibitors of human histone methyltransferase NSD2. O96028. NSD2 peptide methylation, AlphaScreen, 120 min. inhibition, % at 12.5 µM. 310,000 compounds, 0.54% hits. AID 743445; in the data active = inhibition above about 50%
Each line names hits and unclear results; the compound was inactive in the other large screens; ! = a repeat was not active.

C[C@H](CO)N1C[C@H](C)[C@H](CN(C)C(=O)Nc2cccc3ccccc23)Oc2ccc(NS(=O)(=O)c3ccccc3)cc2C1=O	none (no result: SR-BI HDL uptake, SR-BI uptake up, HGIII-sPLA2 inh, NSD2 HMT inh)
COc1ccc(C(=O)Nc2ccccc2N2CCN(C(=O)c3ccccc3)CC2)cc1Br	SR-BI HDL uptake 86
CCN(CC)C1=CC2=CC(=C(C#N)C#N)CCC2CC1 (centres undefined)	Xi reactivation 82 (no result: NSD2 HMT inh)
COc1ccc(OC)c(NC(=O)CCCN2C(=S)NC(C)(C)CC2C)c1 (centres undefined)	none
COc1ccc(-c2cc3cc(OC)c(OC)cc3c(C)n2)cc1	SR-BI HDL uptake 80
O=C(COC(=O)c1cc([N+](=O)[O-])ccc1N1CCOCC1)Nc1ccccc1OC(F)F	SR-BI HDL uptake 74
Cc1cc(Cl)ccc1OCCCC(=O)NNC(=O)c1ccccc1O	SR-BI HDL uptake 109
O=C(O)CC(C(=O)N(c1ccccc1)c1ccccc1)N1CCOCC1 (centres undefined)	none (no result: Xi reactivation)
COc1cc2c3nnc(-c4ccccc4)c-3cn(Cc3ccccc3F)c2cc1OC	Xi reactivation 97 (no result: ARNT-TACC3 inh, SR-BI HDL uptake, SR-BI uptake up)
CN(CC(=O)NCCCN1CCOCC1)S(=O)(=O)c1ccc(Br)cc1	SR-BI HDL uptake 78 (no result: Xi reactivation)
O=[N+]([O-])c1ccccc1S(=O)(=O)N1CCN(C2CCCC2)CC1	none
CCOc1ccc(N=C2SC(C(=O)Nc3ccccc3C#N)C(N)=C2C(=O)Nc2ccc(Cl)cc2)cc1 (centres undefined)	none
CCc1c(-c2cccc(Cl)c2)ncn1Cc1cccc(-c2ccccc2)c1	none (no result: ARNT-TACC3 inh, SR-BI HDL uptake, SR-BI uptake up, NSD2 HMT inh)
Cc1cccc(N2CCN(C(=O)C3(S(=O)(=O)c4ccc(Cl)cc4)CC3)CC2)c1C	ARNT-TACC3 inh 50 (no result: SR-BI HDL uptake, SR-BI uptake up)
CN(C)c1ncc(C2=C(Cl)C(=O)C(N3CCCC3)=C(Cl)C2=O)s1	NSD2 HMT inh 57 (no result: Xi reactivation)
COc1ccc(-c2nnc3c4ccccc4c(C)nn23)cc1S(=O)(=O)N1CCN(CCO)CC1	ARNT-TACC3 inh active (no result: Xi reactivation)
COc1cc2c(cc1NC(=O)C(Cl)Cl)-c1ccc(NC(=O)C(Cl)Cl)cc1C2	SR-BI HDL uptake 83
COc1ccccc1CC(=O)Nc1ccc(Cl)cc1C(=O)O	none
CC(C)COc1ccc(-c2nn(-c3ccccc3)cc2/C=C2/SC(=S)N(CC(=O)O)C2=O)cc1	none
COc1ccccc1NC(=O)CSc1ccc2nnc(-c3cccnc3)n2n1	ARNT-TACC3 inh 71 (no result: NSD2 HMT inh)
COc1cc(OC)c(C(=O)NC2CCCc3ccccc32)cc1OC (centres undefined)	none (no result: ARNT-TACC3 inh)
N/C(=N\OS(=O)(=O)c1ccccc1)c1ccccn1	ARNT-TACC3 inh 65 (no result: Xi reactivation)
Cc1ccc(S(=O)(=O)NC2=C(N3CCN(c4ccccc4F)CC3)C(=O)c3ccccc3C2=O)cc1	SR-BI HDL uptake 97!
Cc1nn(CC(=O)Nc2ccc3c(c2)nc(CCN2CCCCC2)n3C)c(=O)c2ccccc12	none (no result: Xi reactivation)
Cn1c(SCc2ccccc2)nnc1-c1ccc(O)cc1	ARNT-TACC3 inh active
CC(=O)c1ccc(NC(=O)COC(=O)CCC(=O)c2cccs2)cc1	SR-BI uptake up 270
C[C@@H]1CCCCO[C@@H](CN(C)Cc2ccc3c(c2)OCO3)[C@@H](C)CN([C@H](C)CO)C(=O)c2cc(NS(=O)(=O)c3ccc(Cl)cc3)ccc2O1	none (no result: SR-BI HDL uptake, SR-BI uptake up, HGIII-sPLA2 inh, NSD2 HMT inh)
CC1CC(C)CN(CC(O)COC2CC(C)CC(C)(C)C2)C1 (centres undefined)	none
O=C(COc1ccccc1Cl)Nc1ccccc1C(=O)Nc1cccc(C(=O)O)c1	none
CCOC(=O)CSc1nc(=O)n2ccc(C)cc2n1	none (no result: ARNT-TACC3 inh)
O=C1CCC(c2ccccc2)N1C(=O)c1cccnc1 (centres undefined)	none (no result: Xi reactivation)
Cc1cc(C)c(NC(=O)CSc2nc3ccc(N4C(=O)c5ccccc5C4=O)cc3s2)c(C)c1	SR-BI HDL uptake 74 (no result: NSD2 HMT inh)
O=C1CC(c2ccc(O)cc2)Oc2cc(O)cc(O)c21 (centres undefined)	none (no result: NSD2 HMT inh)
COc1ccc(-n2c(C)c(C)c3c(NCCO)ncnc32)cc1	none (no result: Xi reactivation, HGIII-sPLA2 inh)
Cc1ccc(NC(=O)CN2C(=O)NC3(CCCC3)C2=O)nc1	none
C=CCNC(=O)c1cc(=O)c2ccccc2o1	none (no result: Xi reactivation)
COc1ccc(CCn2c(=O)[nH]c3cc(C(=O)N4CCN(c5ccccn5)CC4)ccc3c2=O)cc1OC	SR-BI HDL uptake 81
Oc1cccc2c3c(oc12)CCCC3	none (no result: ARNT-TACC3 inh, SR-BI HDL uptake, SR-BI uptake up)
Cc1nn2c(-c3ccc(S(=O)(=O)N4CCN(CCO)CC4)o3)nnc2c2ccccc12	none
COc1ccc(-c2nc3n(c(=O)c2C#N)CCS3)cc1	none
O=C(NNC(=O)c1ccccc1O)c1ccc(S(=O)(=O)Nc2ccccc2F)cc1	none
Cc1nc(N2CCCCC2)c2c(C)c(C(=O)Nc3cccc(C(F)(F)F)c3)sc2n1	SR-BI HDL uptake 78 (no result: NSD2 HMT inh)
Cn1cccc1-c1nc2ccc(NC(=O)c3cccs3)cc2[nH]1	ARNT-TACC3 inh 36 (no result: Xi reactivation)
CCC(=O)N[C@H]1CC[C@@H](CC(=O)OC)O[C@H]1CO	none (no result: SR-BI HDL uptake, SR-BI uptake up, HGIII-sPLA2 inh, NSD2 HMT inh)

High-throughput results from PubChem.
